# Key:
# [1] = Geometrical mean of MIC calculated from MIC values for Escherichia coli NIHJ JC-2 and Klebsiella pneumoniae SRL-1; format: functional
# Outline: (§1)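 Agar dilution on sensitivity test agar with serial twofold antibiotic dilutions. Overnight tryptosoy broth cultures of E. coli NIHJ JC-2 and K. pneumoniae SRL-1 were diluted to about 10^6 cells/mL in the same broth, and one loopful was inoculated. Plates were incubated at 37 °C for 18–20 h. MIC was the lowest concentration inhibiting visible growth. The value is the geometric mean of the two strains' MICs.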
# [2] = Rate constant (Kobs) obtained from IR spectroscopy
# [3] = Geometrical mean of MIC calculated from MIC values for Escherichia coli NIHJ JC-2 and Klebsiella pneumoniae SRL-1.; format: functional; outline: as §1
# [4] = Dissociation constant (Kobs) obtained from IR spectroscopy; f = Not detected; format: physicochemical
Structure (SMILES),MIC [1] [µg/mL],10^2 kobsd (h^-1) [2],MIC [3] [µg/mL],Log k [4]
CC1=C(C(=O)[O-])N2C(=O)C(NC(=O)Cc3ccccc3)C2SC1.[Na+] (stereo not given),70.7,1.36 hr-1,–,–
CS(=O)(=O)OC1=C(C(=O)[O-])N2C(=O)C(NC(=O)Cc3ccccc3)C2SC1.[Na+] (stereo not given),8.84,46.5 hr-1,–,–
O=C(Cc1ccccc1)NC1C(=O)N2C(C(=O)[O-])=CCSC12.[Na+] (stereo not given),8.85,3.1 hr-1,–,–

# Second part, the compound after the results:
MIC [1] [µg/mL],10^2 kobsd (h^-1) [2],MIC [3] [µg/mL],Log k [4],Structure (SMILES)
12.5,15.2 hr-1,–,–,O=C(Cc1ccccc1)NC1C(=O)N2C(C(=O)[O-])=C(Cl)CSC12.[Na+] (stereo not given)
25,11.1 hr-1,–,–,CC(=O)OCC1=C(C(=O)[O-])N2C(=O)C(NC(=O)Cc3cccs3)C2SC1.[Na+] (stereo not given)
–,47.3 obs,–,–,O=C(Cc1cccs1)[N-]C1C(=O)N2C(C(=O)[O-])=C(C[n+]3ccccc3)CSC12.[Na+] (stereo not given)
> 100,1.82 hr-1,–,–,CCOC(=O)CC1=C(C(=O)[O-])N2C(=O)C(NC(=O)Cc3ccccc3)C2SC1.[Na+] (stereo not given)
–,–,17.7,Not detected,COC1=C(C(=O)[O-])N2C(=O)C(NC(=O)Cc3ccccc3)C2SC1.[Na+] (stereo not given)
